ChEMBL document CHEMBL4152306, “Synthesis and biological evaluation of new coumarins bearing 2,4-diaminothiazole-5-carbonyl moiety” (Eur J Med Chem, 2018)
≈ marks a conversion by molar mass, not a printed value.

Assays:
MCF7 [1] = test: Cytotoxicity against human MCF7 cells assessed as inhibition of cell proliferation after 48 hrs by MTT assay; assay type: functional, cell-based; details: MCF7, 48 h
Outline: (§1)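 Cells seeded at 8 × 10³ per well in complete medium, incubated overnight at 37°C, 5% CO2, then exposed to a range of compound concentrations (DMSO solutions; 0.1% DMSO negative control, etoposide positive control) for 48 h at 37°C. Viability by MTT, absorbance 570 nm. IC50 from dose-response curves, mean ± SE of at least three independent experiments.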

HepG2 = test: Cytotoxicity against human HepG2 cells assessed as inhibition of cell proliferation after 48 hrs by MTT assay; assay type: functional, cell-based; details: HepG2, 48 h; outline: as §1
SW480 = test: Cytotoxicity against human SW480 cells assessed as inhibition of cell proliferation after 48 hrs by MTT assay; assay type: functional, cell-based; details: SW480, 48 h; outline: as §1
[2] = Antioxidant activity assessed as ferric ion reduction by measuring FeSO4 equivalents reducing Fe3+-TPTZ to Fe2+-TPTZ at 5 ug/ml after 25 mins by FRAP assay; assay type: functional
Outline: (§2)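 FRAP reagent: 10 mM TPTZ in 40 mM HCl, 20 mM FeCl3·6H2O and 300 mM acetate buffer pH 3.6 (1:1:10). 20 µl sample (tested 5 to 100 µg/ml) mixed with 150 µl reagent, incubated 37°C for 25 min, absorbance at 593 nm. Values as µM FeSO4·7H2O equivalents from calibration curve; ascorbic acid as standard.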

[3] = Antioxidant activity assessed as ferric ion reduction by measuring FeSO4 equivalents reducing Fe3+-TPTZ to Fe2+-TPTZ at 10 ug/ml after 25 mins by FRAP assay; assay type: functional; outline: as §2
[4] = Antioxidant activity assessed as ferric ion reduction by measuring FeSO4 equivalents reducing Fe3+-TPTZ to Fe2+-TPTZ at 20 ug/ml after 25 mins by FRAP assay; assay type: functional; outline: as §2
[5] = Antioxidant activity assessed as ferric ion reduction by measuring FeSO4 equivalents reducing Fe3+-TPTZ to Fe2+-TPTZ at 40 ug/ml after 25 mins by FRAP assay; assay type: functional; outline: as §2
[6] = Antioxidant activity assessed as ferric ion reduction by measuring FeSO4 equivalents reducing Fe3+-TPTZ to Fe2+-TPTZ at 80 ug/ml after 25 mins by FRAP assay; assay type: functional; outline: as §2
[7] = Antioxidant activity assessed as ferric ion reduction by measuring FeSO4 equivalents reducing Fe3+-TPTZ to Fe2+-TPTZ at 100 ug/ml after 25 mins by FRAP assay; assay type: functional; outline: as §2
[8] = Antioxidant activity assessed as DPPH radical scavenging activity incubated for 30 mins under dark condition by spectrophotometric method; assay type: functional
Outline: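 Test compounds dissolved in DMSO; 20 µl sample mixed with 250 µl DPPH in methanol (working solution diluted from 0.5 mM methanolic stock to absorbance […] at 517 nm). Kept 30 min at room temperature in dark, absorbance read at 517 nm against compound-free control; ascorbic acid standard. Triplicates; % inhibition from control vs sample absorbance; IC50 reported.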

MCF7 [9] = test: Induction of apoptosis in human MCF7 cells after 48 hrs by Annexin-V-FITC/propidium iodide staining based flow cytometry; assay type: functional, cell-based
Outline: (§3)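 MCF-7 cells seeded in 6-well plates, incubated overnight at 37 °C, 5% CO2, treated 48 h; untreated cells as negative control, etoposide as standard. Cells trypsinized, PBS-washed twice, pelleted at 1200 rpm, resuspended in 500 µl binding buffer with 5 µl each Annexin V-FITC and PI, 5–15 min at room temperature in dark, then flow cytometry.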

MCF7 [10] = test: Induction of apoptosis in human MCF7 cells assessed as live cells at IC50 after 48 hrs by Annexin-V-FITC/propidium iodide staining based flow cytometry (reference value: 70.5%); assay type: functional; outline: as §3
MCF7 [11] = test: Induction of apoptosis in human MCF7 cells assessed as early apoptotic cells at IC50 after 48 hrs by Annexin-V-FITC/propidium iodide staining based flow cytometry (reference value: 8.16%); assay type: functional; outline: as §3
MCF7 [12] = test: Induction of apoptosis in human MCF7 cells assessed as late apoptotic cells at IC50 after 48 hrs by Annexin-V-FITC/propidium iodide staining based flow cytometry (reference value: 15.6%); assay type: functional; outline: as §3
MCF7 [13] = test: Induction of apoptosis in human MCF7 cells assessed as necrotic cells at IC50 after 48 hrs by Annexin-V-FITC/propidium iodide staining based flow cytometry (reference value: 5.79%); assay type: functional; outline: as §3
MCF7 [14] = test: Induction of apoptosis in human MCF7 cells assessed as live cells at 7.5 ug/ml after 48 hrs by Annexin-V-FITC/propidium iodide staining based flow cytometry (reference value: 70.5%); assay type: functional; outline: as §3
MCF7 [15] = test: Induction of apoptosis in human MCF7 cells assessed as early apoptotic cells at 7.5 ug/ml after 48 hrs by Annexin-V-FITC/propidium iodide staining based flow cytometry (reference value: 8.16%); assay type: functional; outline: as §3
MCF7 [16] = test: Induction of apoptosis in human MCF7 cells assessed as late apoptotic cells at 7.5 ug/ml after 48 hrs by Annexin-V-FITC/propidium iodide staining based flow cytometry (reference value: 15.6%); assay type: functional; outline: as §3
MCF7 [17] = test: Induction of apoptosis in human MCF7 cells assessed as necrotic cells at 7.5 ug/ml after 48 hrs by Annexin-V-FITC/propidium iodide staining based flow cytometry (reference value: 5.79%); assay type: functional; outline: as §3
MCF7 [18] = test: Induction of apoptosis in human MCF7 cells assessed as live cells at 11.2 ug/ml after 48 hrs by Annexin-V-FITC/propidium iodide staining based flow cytometry (reference value: 70.5%); assay type: functional; outline: as §3
MCF7 [19] = test: Induction of apoptosis in human MCF7 cells assessed as early apoptotic cells at 11.2 ug/ml after 48 hrs by Annexin-V-FITC/propidium iodide staining based flow cytometry (reference value: 8.16%); assay type: functional; outline: as §3
MCF7 [20] = test: Induction of apoptosis in human MCF7 cells assessed as late apoptotic cells at 11.2 ug/ml after 48 hrs by Annexin-V-FITC/propidium iodide staining based flow cytometry (reference value: 15.6%); assay type: functional; outline: as §3
MCF7 [21] = test: Induction of apoptosis in human MCF7 cells assessed as necrotic cells at 11.2 ug/ml after 48 hrs by Annexin-V-FITC/propidium iodide staining based flow cytometry (reference value: 5.79%); assay type: functional; outline: as §3
MCF7 [22] = test: Cell cycle arrest in human MCF7 cells assessed as accumulation at G2 phase at 7.5 ug/ml after 48 hrs by propidium iodide staining based flow cytometry (reference value: 13.24%); assay type: functional
MCF7 [23] = test: Cell cycle arrest in human MCF7 cells assessed as accumulation at S phase at 7.5 ug/ml after 48 hrs by propidium iodide staining based flow cytometry (reference value: 26.04%); assay type: functional
MCF7 [24] = test: Cell cycle arrest in human MCF7 cells assessed as accumulation at G1 phase at 7.5 ug/ml after 48 hrs by propidium iodide staining based flow cytometry (reference value: 68.58%); assay type: functional
MCF7 [25] = test: Cell cycle arrest in human MCF7 cells assessed as accumulation at G2 phase at 11.2 ug/ml after 48 hrs by propidium iodide staining based flow cytometry (reference value: 13.24%); assay type: functional
MCF7 [26] = test: Cell cycle arrest in human MCF7 cells assessed as accumulation at S phase at 11.2 ug/ml after 48 hrs by propidium iodide staining based flow cytometry (reference value: 26.04%); assay type: functional
MCF7 [27] = test: Cell cycle arrest in human MCF7 cells assessed as accumulation at G1 phase at 11.2 ug/ml after 48 hrs by propidium iodide staining based flow cytometry (reference value: 68.58%); assay type: functional

SMILES | IC50 (MCF7 [1]) [µg/mL] | IC50 (HepG2) [µg/mL] | IC50 (SW480) [µg/mL] | Activity [2] [µMequiv] | Activity [3] [µMequiv] | Activity [4] [µMequiv] | Activity [5] [µMequiv] | Activity [6] [µMequiv] | Activity [7] [µMequiv] | IC50 [8] [µg/mL] | further results
Nc1nc(N2CCN(Cc3ccccc3)CC2)sc1C(=O)c1cc2ccccc2oc1=O | 11.6 (≈ 26 µM) | 32 (≈ 71.7 µM) | 23.4 (≈ 52.4 µM) | 88.5 | 134 | 198 | 226 | 229 | 444 | 31.7 (≈ 71 µM) | –
O=C1O[C@H]([C@@H](O)CO)C(O)=C1O [ASCORBIC ACID] | – | – | – | 74.9 | 124 | 216 | 310 | 397 | 484 | 9.6 (≈ 54.5 µM) | –
Nc1nc(N2CCSCC2)sc1C(=O)c1cc2ccccc2oc1=O | 7.5 (≈ 20.1 µM) | 16.9 (≈ 45.3 µM) | 13 (≈ 34.8 µM) | 76.3 | 86.3 | 148 | 266 | 455 | 564 | 23.9 (≈ 64 µM) | Activity (MCF7 [9]): Dose-dependent effect; Activity (MCF7 [10]): 54.1%; Activity (MCF7 [11]): 4.65%; Activity (MCF7 [12]): 19.2%; Activity (MCF7 [13]): 18.3%; Activity (MCF7 [14]): 51.5%; Activity (MCF7 [15]): 5.15%; Activity (MCF7 [16]): 19.2%; Activity (MCF7 [17]): 24.2%; Activity (MCF7 [18]): 39.2%; Activity (MCF7 [19]): 5.9%; Activity (MCF7 [20]): 41.7%; Activity (MCF7 [21]): 13.2%; Activity (MCF7 [22]): 8.28%; Activity (MCF7 [23]): 16.79%; Activity (MCF7 [24]): 83.98%; Activity (MCF7 [25]): 6.44%; Activity (MCF7 [26]): 9.08%; Activity (MCF7 [27]): 89.83%
Nc1nc(N2CCOCC2)sc1C(=O)c1cc2ccccc2oc1=O | 9.8 (≈ 27.4 µM) | 34.8 (≈ 97.4 µM) | 20.5 (≈ 57.4 µM) | 111 | 142 | 205 | 345 | 384 | 605 | 25.8 (≈ 72.2 µM) | –
COc1cc([C@@H]2c3cc4c(cc3[C@@H](O[C@@H]3O[C@@H]5CO[C@@H](C)O[C@H]5[C@H](O)[C@H]3O)[C@H]3COC(=O)[C@H]23)OCO4)cc(OC)c1O [ETOPOSIDE] | 3.1 (≈ 5.27 µM) | 6.2 (≈ 10.5 µM) | 7.7 (≈ 13.1 µM) | – | – | – | – | – | – | – | –
Nc1nc(N2CCOCC2)sc1C(=O)c1cc2cc(Br)ccc2oc1=O | 14.6 (≈ 33.5 µM) | 19.3 (≈ 44.2 µM) | 48.7 (≈ 112 µM) | 76.5 | 84.3 | 110 | 162 | 212 | 248 | 34.6 (≈ 79.3 µM) | –
Nc1nc(N2CCSCC2)sc1C(=O)c1cc2cc(Br)ccc2oc1=O | 12.5 (≈ 27.6 µM) | 29.7 (≈ 65.7 µM) | 44.5 (≈ 98.4 µM) | 57 | 70.5 | 78.5 | 94.3 | 164 | 171 | 27.7 (≈ 61.2 µM) | –
